In ChEMBL document CHEMBL3098006, “Preparation of 8-hydroxyquinoline derivatives as potential antibiotics against Staphylococcus aureus” (Bioorg Med Chem Lett, 2014):
Converted amounts (≈) assume the structure as drawn.

Legend:
Staphylococcus aureus [1] = test: Antibacterial activity against Staphylococcus aureus assessed as growth inhibition after 24 hrs by broth dilution method; format: functional
Outline: (§1)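 Serial broth dilution in 96-well microtitre plate, compounds from 50 µg/mL top concentration (stocks 50 mg/mL in DMSO); methicillin positive control for S. aureus (from 50 µg/mL), […]. Incubation 37 °C, 24 h; MIC taken as lowest concentration giving complete growth inhibition.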

Escherichia coli = test: Antibacterial activity against Escherichia coli assessed as growth inhibition after 24 hrs by broth dilution method; format: functional; outline: as §1
[2] = Cytotoxicity against human NE3 cells assessed as cell shrinkage after 24 hrs by SRB assay; format: cell-based
Outline: (§2)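 HaCaT keratinocytes and NE3 normal esophageal cells trypsinised, washed, resuspended at about 1×10^5 cells/mL, seeded in 96-well plates 24 h, then exposed 24 h to compounds from 50 µg/mL; doxorubicin 4 µg/mL positive control, 0.1% DMSO vehicle. SRB staining after TCA fixation, absorbance 575 nm; three independent experiments in triplicate, mean ± SD.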

HaCaT = test: Cytotoxicity against human HaCaT cells assessed as cell shrinkage after 24 hrs by SRB assay; format: cell-based; outline: as §2
Staphylococcus aureus [3] = test: Antibacterial activity against Staphylococcus aureus assessed as growth inhibition at 15 ug/mL after 24 hrs; format: functional; conditions: read-out: IZ
Outline: (§3)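 Agar well diffusion: S. aureus diluted in broth, plated on nutrient agar, wells punched with sterile pipette and loaded with compound (amount per well as in line) or methicillin positive control. Incubation 37 °C, 24 h; inhibition zone recorded as radius in mm, mean ± SD of three results.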

Staphylococcus aureus [4] = test: Antibacterial activity against Staphylococcus aureus assessed as growth inhibition at 50 ug/mL after 24 hrs; format: functional; outline: as §3
Staphylococcus aureus [5] = test: Antibacterial activity against Staphylococcus aureus assessed as growth inhibition at 5 ug/mL after 24 hrs; format: functional; conditions: read-out: IZ; outline: as §3

SMILES | MIC (Staphylococcus aureus [1]) [µg/mL] | MIC (Escherichia coli) [µg/mL] | IC50 [2] [µg/mL] | IC50 (HaCaT) [µg/mL] | other results
COc1cccc2c1C(=O)c1c(O)c3c(c(O)c1C2=O)C[C@@](O)(C(=O)CO)C[C@@H]3O[C@H]1C[C@H](N)[C@H](O)[C@H](C)O1 [DOXORUBICIN] |  |  | 1.89 (≈ 3.48 µM) | 3.26 (≈ 6 µM) | 
Cc1ccc2c(Br)cc(Br)c(O)c2n1 [BROQUINALDOL] | 6.25 (≈ 19.7 µM) | > 50 | 18.6 (≈ 58.7 µM) | 22.5 (≈ 70.9 µM) | zone of inhibition at 15 µg/mL (Staphylococcus aureus [3]): 7.43 mm
CC1(C)S[C@@H]2[C@H](NC(=O)[C@H](N)c3ccccc3)C(=O)N2[C@H]1C(=O)O [AMPICILLIN] |  | 7.5 (≈ 21.5 µM) |  |  | 
COc1cccc(OC)c1C(=O)N[C@@H]1C(=O)N2[C@@H]1SC(C)(C)[C@@H]2C(=O)O [METHICILLIN] | 3.12 (≈ 8.21 µM) |  |  |  | zone of inhibition at 5 µg/mL (Staphylococcus aureus [5]): 10.8 mm

Second part, led by results:

MIC (Staphylococcus aureus [1]) [µg/mL] | MIC (Escherichia coli) [µg/mL] | SMILES | IC50 [2] [µg/mL] | IC50 (HaCaT) [µg/mL] | other results
> 50 | > 50 | CCOc1cccc2ccc(C)nc12 |  |  | 
> 50 | > 50 | COc1cccc2ccc(C)nc12 |  |  | 
> 50 | > 50 | Cc1ccc2cccc(OCc3ccccc3)c2n1 |  |  | 
> 50 | > 50 | CCCCOc1cccc2ccc(C)nc12 |  |  | 
50 | > 50 | Cl.O=Cc1ccc2cccc(O)c2n1 | 18.1 | 22.5 | zone of inhibition at 50 µg/mL (Staphylococcus aureus [4]; Staphylococcus aureus, 24 h, read-out: IZ): 4.4 mm
50 (≈ 289 µM) | > 50 | O=Cc1ccc2cccc(O)c2n1 | 16.1 (≈ 92.7 µM) | 19.1 (≈ 111 µM) | inhibition zone (IZ) (Staphylococcus aureus [4]): 7.5 mm
> 50 | > 50 | Cc1ccc2cccc(OCCN3CCCCC3)c2n1 |  |  | 
